According to ChEMBL document CHEMBL3763019, “Discovery of benzenesulfonamide derivatives as potent PI3K/mTOR dual inhibitors with in vivo efficacies against hepatocellular carcinoma” (Bioorg Med Chem, 2016):

Legend:
[1] = Antiproliferative activity against human OVCAR4 cells incubated for 48 hrs by sulforhodamine B assay; assay type: functional; conditions: OVCAR-4, 48 h
How it was run: (§1)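 Run externally by the US National Cancer Institute as part of its 60 human cancer cell line cytotoxicity screen (NCI-60).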

[2] = Antiproliferative activity against human OVCAR8 cells incubated for 48 hrs by sulforhodamine B assay; assay type: functional; conditions: OVCAR-8, 48 h; how it was run: as §1
ACHN = test: Antiproliferative activity against human ACHN cells incubated for 48 hrs by sulforhodamine B assay; assay type: functional; how it was run: as §1
[3] = Antiproliferative activity against human PC3 cells incubated for 48 hrs by sulforhodamine B assay; assay type: functional; conditions: PC-3, 48 h; how it was run: as §1
[4] = Antiproliferative activity against human DU145 cells incubated for 48 hrs by sulforhodamine B assay; assay type: functional; conditions: DU-145, 48 h; how it was run: as §1
MDA-MB-231 = test: Antiproliferative activity against human MDA-MB-231 cells incubated for 48 hrs by sulforhodamine B assay; assay type: functional; conditions: MDA-MB-231, 48 h; how it was run: as §1
[5] = Antiproliferative activity against human NCI60 incubated for 48 hrs by sulforhodamine B assay; assay type: functional; conditions: NCI60, 48 h; how it was run: as §1
[6] = Cytotoxicity against human HCT116 cells after 72 hrs by MTT assay; assay type: functional, cell-based; conditions: HCT-116, 72 h
How it was run: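 Log-phase cells at 40,000–50,000 cells/mL in DMEM with 10% FBS and antibiotics were seeded and cultured overnight at 37 °C, 5% CO₂. Compounds were diluted in DMSO/PBS from 10^-4 to 10^-9 M and applied for 72 h. MTT (5 mg/mL stock) was then added for 4 h and absorbance read at 570 nm. IC50 came from nonlinear regression on triplicate wells, averaged.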

[7] = molecular target: Phosphatidylinositol 4,5-bisphosphate 3-kinase catalytic subunit alpha isoform (Homo sapiens, UniProt P42336); test: Inhibition of PI3K-alpha (unknown origin) using PIP2 as substrate incubated for 1 hr by Kinase-Glo luminescent kinase assay
Sequence of Phosphatidylinositol 4,5-bisphosphate 3-kinase catalytic subunit alpha isoform (P42336 whole entry, canonical isoform): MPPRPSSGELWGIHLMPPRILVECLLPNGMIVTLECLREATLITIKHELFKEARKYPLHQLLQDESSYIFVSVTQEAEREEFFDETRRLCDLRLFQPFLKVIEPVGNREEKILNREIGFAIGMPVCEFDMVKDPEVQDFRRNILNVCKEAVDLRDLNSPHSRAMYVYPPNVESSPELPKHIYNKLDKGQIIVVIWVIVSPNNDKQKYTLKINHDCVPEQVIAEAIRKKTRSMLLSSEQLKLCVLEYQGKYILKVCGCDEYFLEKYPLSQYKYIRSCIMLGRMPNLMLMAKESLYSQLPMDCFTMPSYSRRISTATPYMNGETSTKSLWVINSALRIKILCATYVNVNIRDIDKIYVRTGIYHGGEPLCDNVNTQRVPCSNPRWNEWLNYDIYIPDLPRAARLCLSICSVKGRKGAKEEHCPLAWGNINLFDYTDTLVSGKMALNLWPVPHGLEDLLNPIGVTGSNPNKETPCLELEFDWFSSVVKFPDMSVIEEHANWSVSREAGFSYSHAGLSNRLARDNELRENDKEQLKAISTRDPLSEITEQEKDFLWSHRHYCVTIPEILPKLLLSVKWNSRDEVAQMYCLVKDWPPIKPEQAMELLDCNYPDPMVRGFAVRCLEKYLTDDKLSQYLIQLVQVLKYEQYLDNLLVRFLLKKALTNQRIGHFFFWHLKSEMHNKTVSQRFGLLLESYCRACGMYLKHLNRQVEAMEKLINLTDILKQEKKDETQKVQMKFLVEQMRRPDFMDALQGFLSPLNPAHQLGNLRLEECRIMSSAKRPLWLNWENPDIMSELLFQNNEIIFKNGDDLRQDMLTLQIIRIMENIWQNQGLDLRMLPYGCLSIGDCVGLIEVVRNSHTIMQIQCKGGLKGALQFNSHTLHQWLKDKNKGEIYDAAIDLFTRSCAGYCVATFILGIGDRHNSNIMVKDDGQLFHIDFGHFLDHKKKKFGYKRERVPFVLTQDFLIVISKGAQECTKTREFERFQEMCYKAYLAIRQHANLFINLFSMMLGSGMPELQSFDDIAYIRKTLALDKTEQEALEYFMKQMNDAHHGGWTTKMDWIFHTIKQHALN

[8] = molecular target: Phosphatidylinositol 4,5-bisphosphate 3-kinase catalytic subunit beta isoform (Homo sapiens, UniProt P42338); test: Inhibition of PI3K-beta (unknown origin) after 40 mins by ADP-Glo luminescent kinase assay
Sequence of Phosphatidylinositol 4,5-bisphosphate 3-kinase catalytic subunit beta isoform (P42338 whole entry, canonical isoform): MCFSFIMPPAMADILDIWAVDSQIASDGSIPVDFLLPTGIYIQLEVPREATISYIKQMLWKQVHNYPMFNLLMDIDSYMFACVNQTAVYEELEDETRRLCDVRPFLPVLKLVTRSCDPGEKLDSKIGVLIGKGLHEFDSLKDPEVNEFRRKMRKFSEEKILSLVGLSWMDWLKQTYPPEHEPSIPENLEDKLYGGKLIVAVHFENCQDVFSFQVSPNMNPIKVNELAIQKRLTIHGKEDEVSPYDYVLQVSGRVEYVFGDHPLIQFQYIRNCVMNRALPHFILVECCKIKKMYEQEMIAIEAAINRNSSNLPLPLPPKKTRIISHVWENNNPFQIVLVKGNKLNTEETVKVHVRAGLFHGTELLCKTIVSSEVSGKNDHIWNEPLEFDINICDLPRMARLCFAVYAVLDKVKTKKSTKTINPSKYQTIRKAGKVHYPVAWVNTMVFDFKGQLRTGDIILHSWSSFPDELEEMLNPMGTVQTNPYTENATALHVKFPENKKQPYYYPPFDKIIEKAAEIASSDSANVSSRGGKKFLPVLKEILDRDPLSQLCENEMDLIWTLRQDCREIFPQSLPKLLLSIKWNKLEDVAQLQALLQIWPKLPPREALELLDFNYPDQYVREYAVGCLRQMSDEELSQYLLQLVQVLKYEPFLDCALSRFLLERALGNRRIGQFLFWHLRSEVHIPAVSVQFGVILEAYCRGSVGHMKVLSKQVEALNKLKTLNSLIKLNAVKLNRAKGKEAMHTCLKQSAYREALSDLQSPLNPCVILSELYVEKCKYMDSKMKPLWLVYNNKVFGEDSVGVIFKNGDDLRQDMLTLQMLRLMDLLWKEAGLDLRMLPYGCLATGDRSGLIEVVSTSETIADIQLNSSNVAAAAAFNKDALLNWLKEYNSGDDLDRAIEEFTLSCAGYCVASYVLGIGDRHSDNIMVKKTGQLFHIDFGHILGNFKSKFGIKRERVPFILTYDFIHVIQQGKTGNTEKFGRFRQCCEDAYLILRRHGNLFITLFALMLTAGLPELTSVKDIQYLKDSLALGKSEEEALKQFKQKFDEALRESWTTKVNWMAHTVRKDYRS
How it was run: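 ADP-Glo reagent stopped the reaction (40 min), then detection reagent was added (60 min) and luminescence read. Percent inhibition was derived from RLU.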

CCRF-CEM = test: Antiproliferative activity against human CCRF-CEM cells incubated for 48 hrs by sulforhodamine B assay; assay type: functional; how it was run: as §1
K562 = test: Antiproliferative activity against human K562 cells incubated for 48 hrs by sulforhodamine B assay; assay type: functional; conditions: K562, 48 h; how it was run: as §1
[9] = Antiproliferative activity against human RPMI8226 cells incubated for 48 hrs by sulforhodamine B assay; assay type: functional; conditions: RPMI-8226, 48 h
[10] = Antiproliferative activity against human HOP92 cells incubated for 48 hrs by sulforhodamine B assay; assay type: functional; conditions: HOP-92, 48 h
NCI-H322M = test: Antiproliferative activity against human NCI-H322M cells incubated for 48 hrs by sulforhodamine B assay; assay type: functional; how it was run: as §1
NCI-H522 = test: Antiproliferative activity against human NCI-H522 cells incubated for 48 hrs by sulforhodamine B assay; assay type: functional; conditions: NCI-H522, 48 h; how it was run: as §1
[11] = Antiproliferative activity against human COLO205 cells incubated for 48 hrs by sulforhodamine B assay; assay type: functional; conditions: COLO 205, 48 h; how it was run: as §1
[12] = Antiproliferative activity against human HCC2998 cells incubated for 48 hrs by sulforhodamine B assay; assay type: functional; conditions: HCC 2998, 48 h; how it was run: as §1
HT-29 = test: Antiproliferative activity against human HT-29 cells incubated for 48 hrs by sulforhodamine B assay; assay type: functional; conditions: HT-29, 48 h; how it was run: as §1
KM12 = test: Antiproliferative activity against human KM12 cells incubated for 48 hrs by sulforhodamine B assay; assay type: functional; conditions: KM12, 48 h; how it was run: as §1
[13] = Antiproliferative activity against human SW620 cells incubated for 48 hrs by sulforhodamine B assay; assay type: functional; conditions: SW-620, 48 h; how it was run: as §1
[14] = Antiproliferative activity against human LOXIMVI cells incubated for 48 hrs by sulforhodamine B assay; assay type: functional; conditions: LOX IMVI; how it was run: as §1
M14 = test: Antiproliferative activity against human M14 cells incubated for 48 hrs by sulforhodamine B assay; assay type: functional; conditions: M14, 48 h; how it was run: as §1
MDA-MB-435 = test: Antiproliferative activity against human MDA-MB-435 cells incubated for 48 hrs by sulforhodamine B assay; assay type: functional; conditions: MDA-MB-435, 48 h; how it was run: as §1
SK-MEL-2 = test: Antiproliferative activity against human SK-MEL-2 cells incubated for 48 hrs by sulforhodamine B assay; assay type: functional; conditions: SK-MEL-2, 48 h; how it was run: as §1
[15] = Antiproliferative activity against human OVCAR3 cells incubated for 48 hrs by sulforhodamine B assay; assay type: functional; conditions: OVCAR-3, 48 h; how it was run: as §1
[16] = read-out: pLC50 (the source's name) (converted)

**Q.** For `COc1ncc(-c2ccc3nccc(C#CCN4CCN(S(C)(=O)=O)CC4)c3c2)cc1NS(=O)(=O)c1ccc(F)cc1F`, which GI50 [1] is on record?
**A.** The GI50 was 257 nM.

**Q.** What about the CC50 [1, 16] of the same compound?
**A.** The CC50 was 46800 nM.

**Q.** What about the TGI ([1]; read-out: pTGI (converted)) of the same compound?
**A.** The TGI was 11500 nM.

**Q.** And the GI50 [2]?
**A.** Its GI50 is 251 nM.

**Q.** And the CC50 [2, 16]?
**A.** Its CC50 is 67600 nM.

**Q.** And the TGI ([2]; read-out: pTGI (converted))?
**A.** Its TGI is 10700 nM.

**Q.** And the GI50 (ACHN)?
**A.** The GI50 was 45.7 nM.

**Q.** What about the CC50 (ACHN; [16]) of the same compound?
**A.** The CC50 was 34700 nM.

**Q.** What about the TGI (ACHN; read-out: pTGI (converted)) of the same compound?
**A.** The TGI was 6920 nM.

**Q.** What about the GI50 [3] of the same compound?
**A.** Its GI50 is 63.1 nM.

**Q.** What about the CC50 [3, 16] of the same compound?
**A.** Its CC50 is 36300 nM.

**Q.** What about the TGI ([3]; read-out: pTGI (converted)) of the same compound?
**A.** Its TGI is 10200 nM.

**Q.** And the GI50 [4]?
**A.** The GI50 was 100 nM.

**Q.** And the CC50 [4, 16]?
**A.** Its CC50 is 41700 nM.

**Q.** And the TGI ([4]; read-out: pTGI (converted))?
**A.** Its TGI is 12900 nM.

**Q.** What about the GI50 (MDA-MB-231) of the same compound?
**A.** Its GI50 is 437 nM.

**Q.** What about the CC50 (MDA-MB-231; [16]) of the same compound?
**A.** Its CC50 is 72400 nM.

**Q.** And the TGI (MDA-MB-231; read-out: pTGI (converted))?
**A.** Its TGI is 19500 nM.

**Q.** And the GI50 [5]?
**A.** Its GI50 is 65 nM.

**Q.** What about the IC50 [6] of the same compound?
**A.** The IC50 was 930 nM.

**Q.** And the IC50 [7]?
**A.** The IC50 was 2 nM.

**Q.** And the IC50 [8]?
**A.** The IC50 was 9.4 nM.

**Q.** What about the GI50 (CCRF-CEM) of the same compound?
**A.** The GI50 was 148 nM.

**Q.** What about the CC50 (CCRF-CEM; [16]) of the same compound?
**A.** The CC50 was over 100000 nM.

**Q.** And the TGI (CCRF-CEM; read-out: pTGI (converted))?
**A.** Its TGI is 2570 nM.

**Q.** What about the GI50 (K562) of the same compound?
**A.** Its GI50 is 646 nM.

**Q.** What about the CC50 (K562; [16]) of the same compound?
**A.** The CC50 was over 100000 nM.

**Q.** And the TGI (K562; read-out: pTGI (converted))?
**A.** The TGI was 17000 nM.

**Q.** What about the GI50 [9] of the same compound?
**A.** Its GI50 is 263 nM.

**Q.** And the TGI ([9]; read-out: pTGI (converted))?
**A.** Its TGI is 1450 nM.

**Q.** And the GI50 [10]?
**A.** Its GI50 is 13.8 nM.

**Q.** What about the CC50 [10, 16] of the same compound?
**A.** Its CC50 is 58900 nM.

**Q.** And the GI50 (NCI-H322M)?
**A.** Its GI50 is 110 nM.

**Q.** What about the CC50 (NCI-H322M; [16]) of the same compound?
**A.** The CC50 was 36300 nM.

**Q.** And the TGI (NCI-H322M; read-out: pTGI (converted))?
**A.** Its TGI is 6920 nM.

**Q.** What about the GI50 (NCI-H522) of the same compound?
**A.** Its GI50 is 178 nM.

**Q.** And the CC50 (NCI-H522; [16])?
**A.** The CC50 was 5890 nM.

**Q.** What about the TGI (NCI-H522; read-out: pTGI (converted)) of the same compound?
**A.** Its TGI is 1740 nM.

**Q.** What about the GI50 [11] of the same compound?
**A.** The GI50 was 42.7 nM.

**Q.** What about the CC50 [11, 16] of the same compound?
**A.** Its CC50 is 7240 nM.

**Q.** And the TGI ([11]; read-out: pTGI (converted))?
**A.** Its TGI is 1120 nM.

**Q.** What about the GI50 [12] of the same compound?
**A.** Its GI50 is 61.7 nM.

**Q.** And the CC50 [12, 16]?
**A.** The CC50 was 3980 nM.

**Q.** And the TGI ([12]; read-out: pTGI (converted))?
**A.** Its TGI is 1120 nM.

**Q.** What about the GI50 (HT-29) of the same compound?
**A.** Its GI50 is 20.4 nM.

**Q.** What about the CC50 (HT-29; [16]) of the same compound?
**A.** The CC50 was 35500 nM.

**Q.** And the TGI (HT-29; read-out: pTGI (converted))?
**A.** The TGI was 1510 nM.

**Q.** And the GI50 (KM12)?
**A.** The GI50 was 275 nM.

**Q.** What about the CC50 (KM12; [16]) of the same compound?
**A.** Its CC50 is 4790 nM.

**Q.** And the TGI (KM12; read-out: pTGI (converted))?
**A.** The TGI was 1480 nM.

**Q.** What about the GI50 [13] of the same compound?
**A.** The GI50 was 229 nM.

**Q.** What about the CC50 [13, 16] of the same compound?
**A.** The CC50 was 6920 nM.

**Q.** What about the TGI ([13]; read-out: pTGI (converted)) of the same compound?
**A.** The TGI was 1950 nM.

**Q.** What about the GI50 [14] of the same compound?
**A.** Its GI50 is 81.3 nM.

**Q.** What about the CC50 [14, 16] of the same compound?
**A.** The CC50 was 5620 nM.

**Q.** And the TGI ([14]; read-out: pTGI (converted))?
**A.** Its TGI is 1350 nM.

**Q.** What about the GI50 (M14) of the same compound?
**A.** The GI50 was 72.4 nM.

**Q.** And the CC50 (M14; [16])?
**A.** The CC50 was 19100 nM.

**Q.** And the TGI (M14; read-out: pTGI (converted))?
**A.** The TGI was 1580 nM.

**Q.** And the GI50 (MDA-MB-435)?
**A.** The GI50 was 75.9 nM.

**Q.** What about the CC50 (MDA-MB-435; [16]) of the same compound?
**A.** The CC50 was 6610 nM.

**Q.** What about the TGI (MDA-MB-435; read-out: pTGI (converted)) of the same compound?
**A.** Its TGI is 1070 nM.

**Q.** What about the GI50 (SK-MEL-2) of the same compound?
**A.** The GI50 was 110 nM.

**Q.** And the CC50 (SK-MEL-2; [16])?
**A.** The CC50 was 26300 nM.

**Q.** And the TGI (SK-MEL-2; read-out: pTGI (converted))?
**A.** Its TGI is 871 nM.

**Q.** What about the GI50 [15] of the same compound?
**A.** The GI50 was 51.3 nM.

**Q.** What about the CC50 [15, 16] of the same compound?
**A.** Its CC50 is 6610 nM.

**Q.** And the TGI ([15]; read-out: pTGI (converted))?
**A.** The TGI was 1100 nM.
